Screens as filed in PubChem.
DNA FID counter: counter-screen for HCV NS3 helicase inhibitors: DNA intercalator displacement. inhibition, % at 7.9 µM. AID 1845. actives 0.17% (n = 290,000). DNA fluorescent intercalator displacement, fluorescence; in the data active = inhibition above about 37%;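 note: higher means more ethidium bromide displaced from hairpin DNA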
MEKK2 WT-MEK5: raises or lowers MEK5 binding to wildtype human MEKK2 PB1 domain; binding response (% of control), % at 10 µM; bead flow cytometry, Alexa488-MEK5 binding to MEKK2 WT; actives lie on both sides; actives 1.1% (n = 290,000); in the data active = binding response below about 67% or above about 130%
MEKK3 PB1 HTS: MEKK3-MEK5 PB1 interaction, increase or decrease; bead-based flow cytometry, Alexa488-MEK5 binding to MEKK3; actives lie on both sides; 0 = blocked by unlabeled MEK5, 100 = vehicle; binding response (% of control), % at 10 µM; actives 1.4% (n = 290,000); AID 1529;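 active = binding response more than 3 SD above or below the average of its plate-row segment, actives on both sides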;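 note: Alexa488 bead fluorescence after subtracting the streptavidin-only scavenger bead signal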
Target sequence (Q99759 whole entry, looked up): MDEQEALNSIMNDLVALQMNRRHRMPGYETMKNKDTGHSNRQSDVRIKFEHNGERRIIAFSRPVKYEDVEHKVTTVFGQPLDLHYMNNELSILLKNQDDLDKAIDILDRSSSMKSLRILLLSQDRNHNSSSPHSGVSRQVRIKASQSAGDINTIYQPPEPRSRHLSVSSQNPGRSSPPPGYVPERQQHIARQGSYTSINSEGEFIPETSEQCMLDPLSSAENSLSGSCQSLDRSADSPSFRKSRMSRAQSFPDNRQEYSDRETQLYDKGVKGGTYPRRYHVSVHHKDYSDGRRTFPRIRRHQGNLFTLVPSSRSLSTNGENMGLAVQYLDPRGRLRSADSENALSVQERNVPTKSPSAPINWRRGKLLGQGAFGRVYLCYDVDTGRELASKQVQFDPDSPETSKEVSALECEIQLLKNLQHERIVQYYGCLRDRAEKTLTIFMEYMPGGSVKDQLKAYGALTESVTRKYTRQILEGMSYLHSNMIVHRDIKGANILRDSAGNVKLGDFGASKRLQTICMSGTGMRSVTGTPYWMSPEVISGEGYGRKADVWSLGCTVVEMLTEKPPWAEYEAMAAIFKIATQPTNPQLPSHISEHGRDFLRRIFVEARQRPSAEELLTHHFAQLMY
T cruzi inh: T. cruzi replication inhibition. T. cruzi beta-gal in NIH3T3, luminescence, 90 h. inhibition, % (test concentration not listed). actives 1.4% (n = 300,000). AID 1885;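 active = mean inhibition across valid replicates above about 55%, limit read from the data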;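 note: signal also drops with host cell toxicity which is not excluded here; higher percent means less beta-gal luminescence so fewer parasites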
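assay system = mouse NIH/3T3 fibroblasts infected with β-gal-expressing T. cruzi Tulahuen C4 | input = 5,000 NIH/3T3 host cells per well | buffer or medium = DMEM plus 2% FBS | timing = 3 h host attachment, then at least 90 h co-culture | measured by = GalScreen luminescence, 60 min | evaluation = luminescence reflecting intracellular parasite burden, expressed as percent inhibition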
MEKK2mut PB1 HTS: signal of MEK5 binding to mutant human MEKK2 PB1 domain; bead flow cytometry, Alexa488-MEK5 binding to MEKK2 mutant; percent response, % at 10 µM; actives 0.35% (n = 290,000); AID 1530; in the data active = percent response above about 24%, passing the limit was not always enough
NS3 helicase inh: blocks Hepatitis C virus NS3 helicase unwinding | NS3 helicase DNA unwinding, Cy5 molecular beacon fluorescence | inhibition, % at 10.9 µM | actives 0.56% (n = 290,000) | AID 1800;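 active = inhibition above the mean of all tested compounds plus 3 SD, set per campaign, cut at about 35% in these data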
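test system = hepatitis C virus NS3 helicase domain fragment enzyme | reagent = annealed dual-labelled DNA beacon duplex, ATP-started | times = 1 h at 25 °C | detection = Cy5 fluorescence, 0 and 60 min reads | read-out basis = percent inhibition from t60/t0 fluorescence ratio | control set = DMSO and thioflavine S | replication = one well per compound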
MEKK2wt confirm: raises or lowers MEK5 binding to wildtype human MEKK2, retest; shares compounds with MEKK3 PB1 HTS; actives 2.4% (n = 5,900); binding response (% of control), % at 10 µM; bead flow cytometry, Alexa488-MEK5 binding to MEKK2 WT; actives lie on both sides; in the data active = binding response below about 16% or above about 210%; inactive = in between
MEKK2mut confirm: signal of MEK5 binding to mutant human MEKK2, retest | shares compounds with MEKK3 PB1 HTS | bead flow cytometry, Alexa488-MEK5 binding to MEKK2 mutant | percent response, % at 10 µM | actives 2% (n = 5,900); in the data active = percent response mostly above about 71%, no sharp cut-off; inactive = mostly below about 38%;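 note: higher means compound restores mutant binding toward wildtype level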
MEKK3 confirm: confirmation of inhibitors of MEK5 binding to human MEKK3. shares compounds with MEKK3 PB1 HTS. actives 1.8% (n = 5,900). bead flow cytometry, Alexa488-MEK5 binding to MEKK3; active compounds read low. binding response (% of control), % at 10 µM;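 active = binding response below 72% of control, or above a set upper limit, though filed actives all read lower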;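 note: lower values mean stronger disruption of MEK5 binding to MEKK3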
Of the large screens only hits and unclear results are named; the others gave an inactive call (follow-up assays come after a bar, where shown); ! = a repeat was not active; [ ] = remark or other dose. This is a sample that favours compounds with a hit; in the whole collection about 4.1% have one here.

CN(C)S(=O)(=O)c1ccc(NC(=O)Cc2ccc(S(=O)(=O)N3CCOCC3)s2)cc1	none
COc1cccc(/C=N/NC(=O)CCc2n[nH]c(=O)[nH]c2=O)c1O	MEKK3 PB1 HTS 128 | MEKK2wt confirm inactive | MEKK2mut confirm inactive | MEKK3 confirm inactive
CCN(CC)S(=O)(=O)c1ccc(C)c(NC(=O)Cn2c(=O)cnc3ccccc32)c1	MEKK3 PB1 HTS 160.0 | MEKK2wt confirm inactive | MEKK2mut confirm inactive | MEKK3 confirm inactive
N#Cc1c(N2CCN(C(=O)c3ccccc3)CC2)nc(-c2ccccc2)c2c1CCCC2	none
Cc1nc2ccc(NC(=O)c3nn(CC(C)C)c(=O)c4ccccc34)cc2s1	MEKK3 PB1 HTS 148 | MEKK2wt confirm inactive | MEKK2mut confirm inactive | MEKK3 confirm inactive
CC1(C)CC(NCc2cccc([N+](=O)[O-])c2)CC(C)(C)N1	none
CCOc1ccccc1C(=O)Oc1ccc2ccc(=O)oc2c1	none
O=C(Cn1cccc1C(=O)c1ccccc1)NCCCN1CCOCC1	none
CCOC(=O)c1ccc2ncc(C(=O)OCC)c(Nc3ccc(N4CCOCC4)cc3)c2c1	none
O=C1c2ccccc2S(=O)(=O)N1CCS(=O)(=O)c1ccc(F)cc1	none
Cc1ccc(N(CC2=NCCN2)c2cccc(O)c2)cc1	MEKK3 PB1 HTS 35![inhibitor] | MEKK2wt confirm inactive | MEKK2mut confirm inactive | MEKK3 confirm inactive
O=C(Nc1ccc(C2=NCCN2)cc1)c1ccc(Cl)c(C(=O)Nc2ccc(C3=NCCN3)cc2)c1	DNA FID counter 48.9, MEKK2 WT-MEK5 144.0, MEKK3 PB1 HTS 66.0[inhibitor] | MEKK2wt confirm inactive | MEKK2mut confirm inactive | MEKK3 confirm inactive
Cc1ccc(C2(C)NC(=O)N(CC(=O)Nc3cc(S(=O)(=O)N(C)C)ccc3C)C2=O)cc1 (stereo not drawn)	none
O=C(COc1ccc2c(c1)CCC2)N1CCN(c2ccccc2F)CC1	MEKK3 PB1 HTS 142.0 | MEKK2wt confirm inactive | MEKK2mut confirm inactive | MEKK3 confirm inactive
O=C(C1=C(O)C(=O)N(CC2CCCO2)C1c1cccc(Cl)c1)c1ccco1 (stereo not drawn)	none
c1ccc(CN2CCCC3(CCCN(Cc4nc(CC5CC5)no4)C3)C2)cc1 (stereo not drawn)	none
CCC(/C=C1\Sc2ccc(OC)cc2N1CC)=C\c1sc2ccc(OC)cc2[n+]1CCCS(=O)(=O)[O-]	MEKK2 WT-MEK5 6.0[inhibitor], MEKK3 PB1 HTS 56[inhibitor] | MEKK2wt confirm 17[inhibitor] | MEKK2mut confirm inactive | MEKK3 confirm 64
COC(=O)[C@H](Cc1ccccc1)NC(=O)NCCc1ccc(OC)cc1	none
Cc1cc(C)cc(OC(=O)c2cccnc2)c1	none
CCCCCc1cc(=O)oc2c(C(CCN3CCCCC3)c3cc(OC)c(OC)c(OC)c3)c(OC)cc(OC)c12 (stereo not drawn)	MEKK2 WT-MEK5 147 (no result: DNA FID counter, NS3 helicase inh) | MEKK2wt confirm inactive | MEKK2mut confirm inactive | MEKK3 confirm inactive
O=C(NCCCN1CCC(Cc2ccccc2)CC1)c1ccc2nc(N3CCOCC3)sc2c1	MEKK2 WT-MEK5 144 | MEKK2wt confirm inactive | MEKK2mut confirm inactive | MEKK3 confirm inactive
O=C(NCC1CCCO1)C(c1cccnc1)N(C(=O)Cc1cccs1)c1ccccc1 (stereo not drawn)	MEKK2 WT-MEK5 -10.0[inhibitor], MEKK3 PB1 HTS -1.0[inhibitor] | MEKK2wt confirm inactive | MEKK2mut confirm inactive | MEKK3 confirm inactive
COc1ccc(OC)c(/C=N/Nc2nc(C)cc(=O)[nH]2)c1	none
C#CCOCCOCCOCCNc1nc(N2CCN(C(=O)[C@H](CCC(=O)O)n3cc(C(N)CC(C)C)nn3)CC2)nc(N2CCN(C(=O)[C@H](Cc3cc4ccccc4[nH]3)n3cc(C(N)CC(C)C)nn3)CC2)n1 (stereo partly drawn)	none
COc1ccccc1C(CNC(=O)CCNC(=O)c1ccccc1Cl)N1CCCC1 (stereo not drawn)	none (no result: DNA FID counter, MEKK2 WT-MEK5, MEKK3 PB1 HTS, MEKK2mut PB1 HTS, NS3 helicase inh)
C#CCOCCOCCOCCNc1nc(N2CCN(C(=O)[C@H](Cc3cc4ccccc4[nH]3)n3cc([C@@H](N)C(C)CC)nn3)CC2)nc(N2CCN(C(=O)[C@H](CCCCN)n3cc([C@@H](N)CC(C)C)nn3)CC2)n1 (stereo partly drawn)	DNA FID counter 44, MEKK2 WT-MEK5 247, MEKK2mut PB1 HTS 95 | MEKK2wt confirm 232 | MEKK2mut confirm 89 | MEKK3 confirm inactive
CNC(=O)NC(=O)CSc1ccc(NC(C)=O)cc1	MEKK3 PB1 HTS 128.0 | MEKK2wt confirm inactive | MEKK2mut confirm inactive | MEKK3 confirm inactive
CC(=O)Oc1c2occc2cc2ccc(=O)oc12	none
Cn1nc(-c2ccc(C(=O)Nc3cccc(Cl)c3)cc2)c2ccccc2c1=O	MEKK2 WT-MEK5 1.0[inhibitor], MEKK3 PB1 HTS 34.0[inhibitor] | MEKK2wt confirm inactive | MEKK2mut confirm inactive | MEKK3 confirm inactive
Cc1ccc(NC(=O)C2=CCN(S(=O)(=O)c3ccc(F)cc3)CC2)cc1	none
COc1ccc(CCNCC(O)COc2cccc(Br)c2)cc1OC (stereo not drawn)	none
CC1=C[C@@H](C)[C@@H](c2ccccc2)OC1=O	MEKK3 PB1 HTS 78.0[inhibitor] (no result: DNA FID counter, NS3 helicase inh) | MEKK2wt confirm inactive | MEKK2mut confirm inactive | MEKK3 confirm inactive
CCCN1CCN(C(=O)c2c(Cl)cnn2C)CC1	none
COc1ccc(/C=N\NC(=O)CCc2c(C)n[nH]c2C)c(OC)c1OC	MEKK3 PB1 HTS 134 | MEKK2wt confirm inactive | MEKK2mut confirm inactive | MEKK3 confirm inactive
COc1cc(-c2nc(-c3ccc(NC(=O)c4ccc5c(c4)OCO5)cc3)no2)cc(OC)c1OC	MEKK2 WT-MEK5 45[inhibitor] | MEKK2wt confirm inactive | MEKK2mut confirm inactive | MEKK3 confirm inactive
COCCNC(=O)C1=NOC(Cn2cc(C#N)c(=O)n(C)c2=O)C1 (stereo not drawn)	MEKK3 PB1 HTS 145 | MEKK2wt confirm inactive | MEKK2mut confirm inactive | MEKK3 confirm inactive
CCOC(=O)c1c(NC(=O)c2cc(-c3ccc(O)cc3)on2)sc(C(C)=O)c1C	none
CCN(CC)CCN(C(=O)CCOc1ccccc1)c1nc2c(F)cc(F)cc2s1	MEKK2 WT-MEK5 148, T cruzi inh 56 | MEKK2wt confirm inactive | MEKK2mut confirm inactive | MEKK3 confirm inactive
CC(C)(C)c1cc(NCCCn2ccnc2)n2ncc(-c3ccccc3)c2n1	MEKK2 WT-MEK5 145 | MEKK2wt confirm inactive | MEKK2mut confirm inactive | MEKK3 confirm inactive
COc1ccccc1C1CCCN1Cc1nc(-c2cc3c(cc2Cl)OCO3)oc1C (stereo not drawn)	none
COc1ccc(NC(=O)CN(C)C(=O)Cn2cnc3c2c(=O)n(C)c(=O)n3C)cc1	none (no result: DNA FID counter, MEKK2 WT-MEK5, MEKK3 PB1 HTS, MEKK2mut PB1 HTS, NS3 helicase inh)
